This is a sample that favours compounds with a hit; in the whole collection about 3.7% have one here.
MT stabilize HCS – stabilizes microtubules in HeLa cells. HeLa tubulin immunostaining HCS, 24 h; share of cells brighter than vehicle mean+2SD. % tubulin-high responders, % at 10 µM. 200,000 compounds, 0.83% hits. AID 2205;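 active = plate Z-score above 3 for both tubulin-high and condensed-nucleus cell shares, with cell loss under 80%, at 10 µM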;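 note: anti alpha tubulin signal scored within the nucleus-defined area of each cell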
bCat nuc transl – alters nuclear translocation of beta-catenin in HeLa cells | immunofluorescence imaging | nuclear translocation activity, % at 5 µM | 190,000 compounds, 0.3% hits;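 active = nuclear translocation activity above 50% at 5 µM, with a well cell count of 50 or more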;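 note: per-cell ratio of nuclear to cytoplasmic median beta-catenin stain intensity; plate controls were DMSO negative control for no effect and GSK-3 inhibitor IX positive control for full effect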
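Test system: human HeLa cells, native beta-catenin. Compound dosing: 5 µM primary single dose, 0.1% DMSO, 0.02–20 µM confirmation series. Incubation: compound exposure 24 h at 37°C. Detection: beta-catenin immunostaining with DAPI counterstain, 20x imaging, 6 fields/well. Read-out basis: Nuclear/cytoplasmic beta-catenin signal ratio, % activation.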
KCC2 mod – modulators of human KCC2 chloride dependent transport. Q9H2X9. KCC2 cells, thallium flux FluoZin-2 fluorescence. B-score of Tl+ flux slope (higher = more flux/activation; lower = inhibition) at 10 µM. 190,000 compounds, 2.2% hits. AID 1456;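 active = thallium flux slope and its plate-corrected score both differing from the plate sample mean at a set confidence after two filtering rounds, in either direction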;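 note: slope of fluorescence scaled to starting intensity during 10 to 20 s after thallium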
Target sequence (Q9H2X9 whole entry, looked up): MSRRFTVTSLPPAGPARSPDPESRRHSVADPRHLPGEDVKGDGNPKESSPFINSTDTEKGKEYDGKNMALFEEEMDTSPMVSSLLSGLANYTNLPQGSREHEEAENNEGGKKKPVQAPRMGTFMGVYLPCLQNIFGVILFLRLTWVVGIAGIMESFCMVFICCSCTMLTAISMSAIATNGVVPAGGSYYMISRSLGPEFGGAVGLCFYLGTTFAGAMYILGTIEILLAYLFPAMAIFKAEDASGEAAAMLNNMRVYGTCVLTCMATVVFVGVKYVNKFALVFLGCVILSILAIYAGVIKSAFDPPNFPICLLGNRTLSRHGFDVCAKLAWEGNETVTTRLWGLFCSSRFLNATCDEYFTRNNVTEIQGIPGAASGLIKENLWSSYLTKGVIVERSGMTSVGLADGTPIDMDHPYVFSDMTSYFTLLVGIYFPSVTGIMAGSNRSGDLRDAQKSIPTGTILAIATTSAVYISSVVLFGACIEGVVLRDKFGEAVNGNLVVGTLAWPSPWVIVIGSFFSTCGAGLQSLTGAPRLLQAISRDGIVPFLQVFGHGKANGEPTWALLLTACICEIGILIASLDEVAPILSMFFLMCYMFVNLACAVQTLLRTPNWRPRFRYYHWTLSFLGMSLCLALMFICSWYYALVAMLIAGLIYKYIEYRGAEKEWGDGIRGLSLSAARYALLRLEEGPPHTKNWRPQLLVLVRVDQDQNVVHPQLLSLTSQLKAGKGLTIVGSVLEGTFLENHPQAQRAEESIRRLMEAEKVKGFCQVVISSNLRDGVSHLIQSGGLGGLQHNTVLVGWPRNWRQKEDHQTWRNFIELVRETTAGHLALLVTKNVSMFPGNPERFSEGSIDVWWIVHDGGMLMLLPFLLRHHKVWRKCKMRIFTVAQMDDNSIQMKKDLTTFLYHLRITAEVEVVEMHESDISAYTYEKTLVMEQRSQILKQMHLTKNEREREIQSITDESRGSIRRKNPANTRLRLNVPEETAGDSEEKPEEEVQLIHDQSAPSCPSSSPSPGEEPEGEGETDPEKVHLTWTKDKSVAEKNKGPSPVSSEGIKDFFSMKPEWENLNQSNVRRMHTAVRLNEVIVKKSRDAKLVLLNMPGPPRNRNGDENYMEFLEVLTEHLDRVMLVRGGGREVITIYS
Redox H2O2 prof – compounds producing H2O2 with reducing agent – biochemical, NIH compound library profiling, artefact control for MLSCN library redox annotation, primary screen; AID 878; DTT-dependent redox cycling H2O2, phenol red/HRP absorbance; 100% = 100 µM peroxide control, 0% = buffer; activation, % at 10 µM; 200,000 compounds, 0.03% hits;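 active = activation of at least 50% relative to the plate's high and low controls in the primary single-dose screen; inactive = activation below 50%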;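 note: compound incubated with DTT at 0.8 mM final as the reducing agent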
ROMK mod – modulates human ROMK potassium channel activity; B-score at 10 µM; AID 1918; 130,000 compounds, 2% hits; P48048; Tet-inducible ROMK, thallium flux fluorescence; actives lie on both sides;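 active = signal ratio slope over the read window, or its plate-corrected B-score, at least 3 SD from the plate mean, either direction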;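 note: B-score of the F/F0 ratio slope over 7 to 12 s after thallium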
* hit, by the source's call; nt = not tested or not shown.

SMILES	MT stabilize HCS	bCat nuc transl	KCC2 mod	Redox H2O2 prof	ROMK mod
CN(C)S(=O)(=O)c1ccc(C(=O)Nc2nc(-c3cc4ccccc4o3)cs2)cc1	4	-3	-0.34	0	0.025
Cc1cc(C(=O)CSc2nnnn2C)c(C)n1-c1ccc2c(c1)OCCO2	4	-3	0.81	1	nt
CC(=O)SCC(Cc1ccccc1)C(=O)NCC(=O)OCc1ccccc1 (configuration not stated)	nt	0	-4.2*	nt	nt
COc1ccc(C(=O)NC(C)c2nnc(SCC(=O)Nc3nc4ccccc4s3)n2C)cc1 (configuration not stated)	5	6	-4.6*	0	0.11
O=C(NCc1ccco1)c1sc(=S)n2c1[nH]c(=O)c1ccccc12	3	0	nt	0	-3.7*
C=CCn1cnc2c(nnn2Cc2ccc(F)cc2)c1=O	nt	0	0.6	nt	0.027
Cc1cc(NC(=O)c2ccccc2Cl)n(C(C)(C)C)n1	nt	-3	0.13	nt	nt
Cc1cc(-c2n[nH]c(=S)n2/N=C/c2ccc(Br)s2)n[nH]1	2	1	10*	0	nt
COc1ccccc1N1CCN(c2ccc([N+](=O)[O-])cc2Cl)CC1	21*	3	0.74	0	0.074
O=C(COc1ccc(S(=O)(=O)N2CCCCC2)cc1)NCc1cccnc1	2	nt	-0.15	0	0.61
CC(Nc1ccc(Cl)c(Cl)c1)C(=O)NN (configuration not stated)	nt	-1	-0.016	nt	nt
Cc1cc(/C=C2\NC(=O)N(Cc3ccc(Cl)cc3)C2=O)c(C)n1C	4	2	0.0037	0	0.19
Cc1nn(-c2ccccc2)nc1C(=O)NN	nt	0	nt	nt	nt
CC1=NNC(=O)c2ccccc2O1	2	1	-0.12	-1	0.49
CCCCOc1ccc(-c2nnn(CC(=O)NCc3ccco3)n2)cc1	39*	24	-0.57	1	nt
CCOC(=O)/C=c1\s/c(=C\c2ccccc2C)c(=O)n1CC(=O)NCc1ccc2c(c1)OCO2	22*	5	-2.1	2	nt
O=C(/C=C\c1cccs1)N1CCN(Cc2ccc3c(c2)OCO3)CC1	3	-1	-0.46	0	-0.38
CN(C)c1ccc(-c2nn3c(-c4ccc(Cl)cc4Cl)nnc3s2)cc1	30*	53*	0.51	0	nt
Cc1ccc(C(=O)C2CCN(CC(=O)Nc3nc(C)cs3)CC2)cc1	2	8	-1.6	-4	-0.83
O=C(C1=C[C@@H](c2ccccc2)C[C@@H](OCc2ccc(CO)cc2)O1)N1CCN(Cc2ccc3c(c2)OCO3)CC1	13*	14	-0.42	-1	nt
O=C(N/N=C\c1cc(Br)c(Br)o1)c1cncc(Br)c1	3	1	16*	0	nt
N#CC(c1ccccc1)N(CCCCl)C(=O)c1ccccc1 (configuration not stated)	6	-2	-0.39	0	0.91
O=c1c2ccc(Cl)cc2[nH]c(=S)n1CCC1=CCCCC1	3	-1	37*	0	-0.31
O=c1c2cc(N3CCOCC3)ccc2[nH]c(=S)n1Cc1ccccn1	2	nt	1.2	-3	nt
CCOC(=O)COc1ccc(Br)cc1/C=C\c1[nH]c(=O)[nH]c(=O)c1[N+](=O)[O-]	6	2	0.37	0	-1.2
SMILES	MT stabilize HCS	bCat nuc transl	KCC2 mod	Redox H2O2 prof	ROMK mod
COc1ccc(/C=N/NC(=O)c2cccnc2)cc1COc1ccc([N+](=O)[O-])c(C)c1	nt	82*	-1	nt	nt
Cc1ccc(C(=O)CCC(=O)N2CCN(C(=O)c3ccco3)CC2)cc1	2	-2	0.73	0	-0.0055
Cc1ccc(C(=O)CSc2nnc(-c3ccccc3N)n2C)cc1	2	-1	-0.55	2	nt
Cc1ccsc1C1Nc2ccc3ncccc3c2C2=C1C(=O)CC(C)(C)C2 (configuration not stated)	37*	-2	-2.5	1	nt
Cc1nnc(SCc2ccc(F)cc2)n1NC/C=C/c1ccccc1	1	0	-4.7*	-1	nt
Cc1ccc(C)c2nc3sc(C(=O)N4CCOCC4)c(N)c3cc12	28*	43	-1.1	0	nt
Fc1ccc(NC(=S)N/N=C/c2ccc(F)c(F)c2)c(F)c1	2	-8	20*	3	0.91
COc1cccc(Cn2c(-c3nonc3N)nc3ccccc32)c1	50*	nt	nt	2	nt
CCOC(=O)C1CCN(C(=O)c2ccc(N(C)S(=O)(=O)c3ccc(OC)cc3)cc2)CC1	5	1	-0.045	-1	0.62
CC1CCC(n2c(=S)[nH]c3ccccc3c2=O)CC1 (configuration not stated)	2	nt	30*	-9	nt
O=c1oc2ccccc2nc1/C=C(\O)c1ccccc1	nt	6	-0.32	nt	0.38
C=CCOc1cccc(CNc2cccc(C(=O)O)c2)c1	nt	1	0.82	nt	nt
Cc1noc(C)c1COC(=O)c1ccc(S(=O)(=O)N2CCCCC2)cc1	5	-5	0.9	-1	0.07
Cc1ccc(Cc2c(C)[nH]c(=S)[nH]c2=O)cc1	nt	-1	-0.079	nt	-1.3
O=C(CCc1nc2ccccc2s1)NC1CCOC1=O (configuration not stated)	nt	1	0.038	nt	nt
O=C(NN=C(Cc1ccccc1)Cc1ccccc1)c1ccc(F)cc1	3	2	7.7*	0	-1.3
COc1ccc(C(=O)NC(=S)N(Cc2ccccc2)Cc2ccccc2)cc1	3	-1	64*	2	nt
Cc1cnc(C(=O)Nc2ccc(N3CCN(C(=O)OC(C)(C)C)CC3)cc2)cn1	39*	68*	0.7	4	nt
CCOc1cc2[nH]c(=S)n(C3CCN(Cc4ccccc4)CC3)c(=O)c2cc1OCC	2	-1	0.014	0	0.057
Fc1cccc2sc(Nc3nc4cc5c(cc4s3)OCCO5)nc12	2	-5	11*	0	-0.078
Cc1ccc(NC(=S)c2nc3ccccc3[nH]2)c(C)c1	4	-4	65*	0	1.2
COc1ccc2nc(NC(=O)C3COc4ccccc4O3)sc2c1 (configuration not stated)	6	nt	1.1	-3	nt
CCCOc1ccccc1C1CC(=O)Nc2cc3c(cc21)OCCO3 (configuration not stated)	13*	-1	-0.69	-3	nt
CC1CCCC(n2c(=S)[nH]c3ccccc3c2=O)C1C (configuration not stated)	2	-3	29*	-4	nt
Cc1ccc(C2CC(=O)Nc3c2ccc2ccccc32)cc1[N+](=O)[O-] (configuration not stated)	3	-1	-2.1	1	-0.76
O=c1c2ccccc2[nH]c(=S)n1C1CCCCC1	4	-5	69*	0	nt

Screens (PubChem BioAssay)
